Measurements as given in ChEMBL document CHEMBL3085691, “Discovery of tryptanthrin derivatives as potent inhibitors of indoleamine 2,3-dioxygenase with therapeutic activity in Lewis lung cancer (LLC) tumor-bearing mice” (J Med Chem, 2013).
The source made the active and inactive calls. No cut-off for these calls is given here.

Experiments:
[1] = molecular target: T1, Indoleamine 2,3-dioxygenase 1 (Homo sapiens, UniProt P14902); test: Mixed competitive inhibition of human recombinant IDO1 using L-tryptophan as substrate
Outline: (§1)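 Reversibility and inhibition mode taken from kinetic graphical plots of recombinant human IDO-1 activity. The enzyme assay used a methylene blue/ascorbate regeneration system. Ki derived by plotting [S]/V against inhibitor concentration.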
Target sequence in this assay (P14902 whole entry): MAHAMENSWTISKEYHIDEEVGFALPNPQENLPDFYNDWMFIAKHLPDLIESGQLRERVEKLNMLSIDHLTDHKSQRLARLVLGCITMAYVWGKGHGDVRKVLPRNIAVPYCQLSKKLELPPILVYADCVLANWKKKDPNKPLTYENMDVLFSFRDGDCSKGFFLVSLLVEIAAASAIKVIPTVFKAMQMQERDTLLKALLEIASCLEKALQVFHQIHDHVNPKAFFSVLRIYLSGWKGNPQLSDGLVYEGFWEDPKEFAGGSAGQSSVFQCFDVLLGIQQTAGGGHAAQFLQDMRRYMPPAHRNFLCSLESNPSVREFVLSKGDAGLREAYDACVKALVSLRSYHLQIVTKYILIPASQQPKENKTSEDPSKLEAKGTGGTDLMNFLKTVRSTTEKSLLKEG

[2] = molecular target: T1, Indoleamine 2,3-dioxygenase 1; test: Inhibition of human IDO1 expressed in HEK293 cells assessed as kynurenine release after 5 hrs by spectrophotometry; type: cell-based
[3] = molecular target: T1, Indoleamine 2,3-dioxygenase 1; test: Uncompetitive inhibition of human recombinant IDO1 using L-tryptophan as substrate; outline: as §1
Target sequence in this assay (P14902 whole entry): as above

[4] = molecular target: T1, Indoleamine 2,3-dioxygenase 1; test: Competitive inhibition of human recombinant IDO1 using L-tryptophan as substrate
Target sequence in this assay (P14902 whole entry, looked up): as the sequence (P14902 whole entry) above

[5] = DPPH radical scavenging activity assessed as reducing ability at 5 to 160 uM after 30 mins by spectrophotometry; details: 0.5 h
[6] = molecular target: T1, Indoleamine 2,3-dioxygenase 1; test: Binding affinity to human IDO1 by SPR assay
Outline: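 SPR at 25 °C on purified human IDO-1 immobilized on a CM5 sensor chip, compound injected at a series of concentrations. Running buffer PBS with 0.1% dodecylmaltoside, 0.05 mM EDTA and 5% DMSO, pH 7.4. KD taken as the equilibrium dissociation constant from instrument evaluation.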
Target sequence in this assay (P14902 whole entry): as above

[7] = system: Lewis lung carcinoma cell line; test: Antitumor activity against mouse LLC cells allografted in C57BL/6 mouse assessed as reduction in tumor volume at 200 mg/kg, po qd after 14 days; type: functional; details: 336 h, read-out: TGI
Mus musculus [8] = test: Reduction of Foxp3 expression in nucleus of C57BL/6 mouse tumor allografted with mouse LLC cells at 200 mg/kg, po qd after 14 days by immunohistochemical analysis
Mus musculus [9] = test: In vivo inhibition of IDO1 in C57BL/6 mouse allografted with mouse LLC cells assessed as kynurenine to tryptophan ratio in plasma at 200 mg/kg, po qd after 14 days by HPLC analysis relative to control; type: functional, organism-based; set-up: dose 200 mg/kg
Outline: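 C57BL/6 mice, 8 weeks old, given 2 × 10^6 LLC cells sc in right forelimb and randomized to three groups. Oral dosing once daily from 5 mm tumor diameter with 0.5% CMC vehicle or 200 mg/kg. Plasma taken after 14 days. Trp and Kyn measured by HPLC and Kyn/Trp ratio calculated, n = 9−10. One-way ANOVA against vehicle.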

Mus musculus [10] = test: Upregulation of IDO1 expression in cytoplasm of C57BL/6 mouse tumor allografted with mouse LLC cells at 200 mg/kg, po qd after 14 days by immunohistochemical analysis; type: functional, organism-based; set-up: dose 200 mg/kg
Outline: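 LLC allografts in C57BL/6 mice, sc at 2 × 10^6 cells. Oral dosing once daily at 200 mg/kg or 0.5% CMC vehicle from 5 mm tumor diameter for 14 days. Tumors and TDLNs cut into 5 μm sections with heat antigen retrieval. Rabbit Foxp3 Ab (1/100) or mouse IDO-1 Ab (1/50) applied 1 h, then Alexa Fluor secondary 30 min. Nuclei counterstained; imaged at ×200.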

[11] = DPPH radical scavenging activity assessed as reducing ability at […] after 30 mins by spectrophotometry; type: physicochemical; details: 0.5 h
Outline: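 Tryptanthrins at 5, 10, 20, 40, 80 or 160 μM in DMSO (100 μL) mixed with 100 μL DPPH radical (100 μM in ethanol, acetate-buffered pH 5.5). Absorbance at 517 nm read after 30 min gentle shaking in the dark. Ascorbic acid as reference. Triplicates.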

[12] = molecular target: T1, Indoleamine 2,3-dioxygenase 1; test: Inhibition of human recombinant IDO1 using L-tryptophan as substrate
Target sequence in this assay (P14902 whole entry): as above

IC50 [2] | IC50 [3] | Ki [3] | Activity [5] | SMILES | other results
0.0271 µM | 8.19 µM | 9.65 µM | Not Active | O=C1c2c(Cl)cccc2-n2c1nc1ccccc1c2=O | 
0.023 µM | 0.534 µM | 0.161 µM | Not Active | O=C1c2cc(F)ccc2-n2c1nc1ccccc1c2=O | Kd [6]: 46.8 µM; inhibition in vivo at 200 mg/kg [7]: 62%; Activity (Mus musculus [8]): Active; inhibition (Mus musculus [9]): Active; Activity (Mus musculus [10]): Active
0.779 µM | 16 µM | 8.58 µM |  | O=C1c2ccccc2N[C@H]2[C@H](O)c3ccccc3N12 | 
0.0243 µM | 6.21 µM | 4.54 µM |  | O=C1c2ccccc2N[C@H]2[C@H](O)c3cc(F)ccc3N12 | 
0.0537 µM |  |  | Not Active | O=C1c2ccccc2-n2c1nc1ccccc1c2=O [TRYPTANTHRIN] | IC50 [1]: 7.15 µM; Ki [1]: 4.81 µM

The remaining lines, values behind:

SMILES | IC50 [2] | IC50 [3] | Ki [3] | Activity [5] | other results
Cc1ccc2c(c1)C(=O)c1nc3ccccc3c(=O)n1-2 |  |  |  |  | IC50 [1]: 121 µM; Ki [1]: 219 µM
O=C1c2cc(F)ccc2-n2c1nc1ccc(F)cc1c2=O | 0.466 µM | 2.72 µM | 5.48 µM |  | 
O=C1c2cc(Cn3cc(-c4ccccc4)nn3)ccc2-n2c1nc1ccc(F)cc1c2=O |  |  |  |  | inhibition [2]: inactive; inhibition [4]: inactive
O=C1c2cc(Br)ccc2-n2c1nc1ccccc1c2=O | 0.0539 µM | 0.574 µM | 0.389 µM | Not Active | 
O=C1c2cc([N+](=O)[O-])ccc2-n2c1nc1ccccc1c2=O |  | 0.103 µM | 0.054 µM | Not Active | 
O=C1O[C@H]([C@@H](O)CO)C(O)=C1O [ASCORBIC ACID] |  |  |  |  | Activity [11]: Active
O=C1c2ccccc2-n2c1nc1ccc(F)cc1c2=O |  |  |  |  | IC50 [12]: 864 µM
O=C1c2ccc(Cl)cc2-n2c1nc1ccccc1c2=O | 0.183 µM | 74.4 µM | 49.4 µM |  | 
O=C1c2cc(F)ccc2N[C@H]2[C@H](O)c3ccccc3N12 |  |  |  |  | IC50 [12]: 451 µM
